≈ marks a conversion by molar mass, not a printed value.

In ChEMBL document CHEMBL1156224, “Design, synthesis, and antibiofilm activity of 2-arylimino-3-aryl-thiazolidine-4-ones” (2010) one finds MIC, MBC and Activity data, which are given here for 25 compounds.

Type in all cases: functional
Test [1] deals with Staphylococcus epidermidis. The experiment in a line: Antibacterial activity against Staphylococcus epidermidis RP62A by broth microdilution method. Put shortly: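 MIC against S. epidermidis RP62A by CLSI broth microdilution run in tubes (tube-dilution).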
In test [2] the test system is Staphylococcus epidermidis. The test can be described thus: Antibacterial activity against Staphylococcus epidermidis RP62A assessed as colony number after 24 hrs microdilution agar plate method. Put shortly: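 MBC: 100 μl from each tube without visible growth in the MIC assay subcultured onto compound-free Mueller-Hinton agar, 37 °C for 24 h. Endpoint is the lowest concentration giving subcultures with no more than five colonies per plate.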

In test [3] the test system is Staphylococcus epidermidis. The experiment in a line: Antibacterial activity against Staphylococcus epidermidis RP62A 6 hrs biofilm after 16 hrs by microtiter plate method. In short, it runs like this: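 S. epidermidis RP62A overnight culture diluted 1:10 in TSB (OD600 0.6–0.8), then 1:200 in MH; inoculated into 96-well polystyrene wells, 37 °C for 6 h to form young biofilm. Wells washed four times with sterile PBS, fresh TSB with compound at various concentrations added, further 37 °C for 16 h.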

In test [1], `Cc1ccccc1/N=C1\S/C(=C\c2ccc(O)cc2)C(=O)N1c1ccccc1C` registered a minimal inhibitory concentration (MIC) above 200 µM. For the same compound, the minimum bactericidal concentration (MBC) in test [2] is above 200 µM. This compound also gave an Activity in test [3] above 200 µM.

Regarding `CCc1ccccc1/N=C1\S/C(=C\c2ccc(OCC(=O)O)c(OC)c2)C(=O)N1c1ccccc1CC`, 50 µM (≈ 25.8 µg/mL) was the least that counted as inhibitory in test [1] (MIC). Further, the MBC in test [2] was 100 µM. Besides, the Activity in test [3] is 100 µM.

The compound `COc1cc(/C=C2\S/C(=N\c3ccccc3C)N(c3ccccc3C)C2=O)ccc1O` returned an MIC in test [1] above 200 µM. Besides, the MBC in test [2] is above 200 µM. Besides, the Activity in test [3] is above 200 µM.

Take `Cc1ccccc1/N=C1\S/C(=C\c2ccc(-c3cccc(C(=O)O)c3)o2)C(=O)N1c1ccccc1C`: the minimum inhibitory concentration (MIC) in test [1] was 12.5 µM (≈ 6.18 µg/mL). The minimal bactericidal concentration (MBC) in test [2] amounted to 25 µM. The same compound yielded an Activity in test [3] of 25 µM.

Compound `COc1cc(/C=C2\S/C(=N\c3ccccc3C)N(c3ccccc3C)C2=O)ccc1OCC(=O)O` had an MIC in test [1] above 200 µM. The minimum bactericidal concentration (MBC) in test [2] was above 200 µM. In test [3], this compound showed an Activity above 200 µM.

In turn, `CCc1ccccc1/N=C1\S/C(=C\c2ccc(OCC(=O)O)cc2)C(=O)N1c1ccccc1CC` registered a minimal inhibitory concentration (MIC) in test [1] of 50 µM (≈ 24.3 µg/mL). Further, in test [2], the MBC was found to be 100 µM. For the same compound, in test [3], the Activity stood at 100 µM.

As to `CCc1ccccc1/N=C1\S/C(=C\c2cccc(OCC(=O)O)c2)C(=O)N1c1ccccc1CC`, in test [1], the MIC came to 50 µM (≈ 24.3 µg/mL). Also, in test [2], the MBC was determined as 100 µM. Moreover, the Activity in test [3] is 100 µM.

`CCc1ccccc1/N=C1\S/C(=C\c2ccc(O)cc2)C(=O)N1c1ccccc1CC` gave a minimal inhibitory concentration (MIC) in test [1] above 200 µM. Moreover, the minimum bactericidal concentration (MBC) in test [2] was above 200 µM. Besides, the Activity in test [3] is above 200 µM.

`CCc1ccccc1/N=C1\S/C(=C\c2cccc(O)c2)C(=O)N1c1ccccc1CC` came in with an MIC in test [1] above 200 µM. Besides, in test [2], the minimum bactericidal concentration (MBC) is above 200 µM. For the same compound, the Activity in test [3] was above 200 µM.

For the compound `COC(=O)COc1ccc(/C=C2\S/C(=N\c3ccccc3)N(c3ccccc3)C2=O)cc1OC`, the minimum inhibitory concentration (MIC) in test [1] is above 200 µM. Moreover, in test [2], the minimum bactericidal concentration (MBC) was above 200 µM. In test [3], the Activity was above 200 µM.

In test [1], `COC(=O)c1cccc(-c2ccc(/C=C3\S/C(=N\c4ccc(C)cc4)N(c4ccc(C)cc4)C3=O)o2)c1` yielded a minimal inhibitory concentration (MIC) above 200 µM. The MBC in test [2] was above 200 µM. For the same compound, the Activity in test [3] is above 200 µM.

With `COC(=O)c1cccc(-c2ccc(/C=C3\S/C(=N\c4ccccc4C)N(c4ccccc4C)C3=O)o2)c1`, the MIC in test [1] is above 200 µM. Moreover, the MBC in test [2] is above 200 µM. The compound also gave an Activity in test [3] above 200 µM.

In test [1], `CCc1ccccc1/N=C1\S/C(=C\c2cccc(OCC(=O)OC)c2)C(=O)N1c1ccccc1CC` yielded a minimal inhibitory concentration (MIC) above 200 µM. The minimal bactericidal concentration (MBC) in test [2] is above 200 µM. Also, the Activity in test [3] is above 200 µM.

The compound `CCc1ccccc1/N=C1\S/C(=C\c2ccc(-c3cccc(C(=O)OC)c3)o2)C(=O)N1c1ccccc1CC` displayed an MIC in test [1] above 200 µM. Also, in test [2], the MBC was above 200 µM. The Activity in test [3] is above 200 µM.

For `CCc1ccccc1/N=C1\S/C(=C\c2ccc(-c3cccc(C(=O)O)c3)o2)C(=O)N1c1ccccc1CC`, the minimum inhibitory concentration (MIC) in test [1] was 12.5 µM (≈ 6.53 µg/mL). Besides, in test [2], the MBC stood at 25 µM. Moreover, the Activity in test [3] stood at 25 µM.

The compound `Cc1ccc(/N=C2\S/C(=C\c3ccc(-c4cccc(C(=O)O)c4)o3)C(=O)N2c2ccc(C)cc2)cc1` registered an MIC in test [1] of 6.25 µM (≈ 3.09 µg/mL). The minimal bactericidal concentration (MBC) in test [2] is 25 µM. Besides, in test [3], the Activity turned out to be 12.5 µM.

`COc1cc(/C=C2\S/C(=N\c3ccccc3)N(c3ccccc3)C2=O)ccc1O` gave an MIC in test [1] above 200 µM. Further, the MBC in test [2] was above 200 µM. In test [3], this compound came in with an Activity above 200 µM.

For `COc1ccc(/N=C2\S/C(=C\c3ccc(-c4cccc(C(=O)O)c4)o3)C(=O)N2c2ccc(OC)cc2)cc1`, in test [1], inhibition of growth (MIC) required 6.25 µM (≈ 3.29 µg/mL). Besides, the MBC in test [2] was 25 µM. The same compound had an Activity in test [3] of 6.25 µM.

Turning to `COC(=O)c1cccc(-c2ccc(/C=C3\S/C(=N\c4ccc(OC)cc4)N(c4ccc(OC)cc4)C3=O)o2)c1`, the minimal inhibitory concentration (MIC) in test [1] was above 200 µM. In test [2], the MBC was above 200 µM. The compound also gave an Activity in test [3] above 200 µM.

Take `COc1cc(/C=C2\S/C(=N\c3ccccc3)N(c3ccccc3)C2=O)ccc1OCC(=O)O`: the MIC in test [1] was above 200 µM. For the same compound, in test [2], the MBC was above 200 µM. In test [3], this compound registered an Activity above 200 µM.

Compound `Cc1ccccc1/N=C1\S/C(=C\c2ccc(OCC(=O)O)cc2)C(=O)N1c1ccccc1C` gave an MIC in test [1] above 200 µM. Also, the MBC in test [2] is above 200 µM. Besides, in test [3], the Activity was above 200 µM.

Regarding `COC(=O)COc1ccc(/C=C2\S/C(=N\c3ccccc3C)N(c3ccccc3C)C2=O)cc1`, in test [1], the MIC is above 200 µM. Moreover, the MBC in test [2] is above 200 µM. This compound also had an Activity in test [3] above 200 µM.

The compound `COC(=O)COc1ccc(/C=C2\S/C(=N\c3ccccc3C)N(c3ccccc3C)C2=O)cc1OC` registered an MIC in test [1] above 200 µM. In addition, the MBC in test [2] is above 200 µM. Moreover, in test [3], the Activity was above 200 µM.

In test [1], `CCc1ccccc1/N=C1\S/C(=C\c2ccc(OCC(=O)OC)cc2)C(=O)N1c1ccccc1CC` returned an MIC above 200 µM. In addition, the minimum bactericidal concentration (MBC) in test [2] is above 200 µM. This compound displayed an Activity in test [3] above 200 µM.

Regarding `CN(C)c1ccc(/C=C2\S/C(=N\c3ccccc3)N(c3ccccc3)C2=O)cc1`, the MIC in test [1] is above 200 µM. In test [2], the minimal bactericidal concentration (MBC) was above 200 µM. Besides, the Activity in test [3] is above 200 µM.
